Our source for the IC50 and inhibition values is ChEMBL document CHEMBL1772940, “Design and synthesis of potent and selective aldose reductase inhibitors based on pyridylthiadiazine scaffold” (Eur J Med Chem, 2011).

The target in assay [1] is Aldo-keto reductase family 1 member B1 (Rattus norvegicus, UniProt P07943). Briefly: Inhibition of Wistar rat lens aldose reductase 2 by spectrophotometric analysis. Summed up:
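Partially purified lens enzyme (homogenized in cold water, centrifuged 30 min at 0–4 °C, ammonium sulfate 40/50/75% cuts). Mix without DL-glyceraldehyde was preincubated 10 min at 32 °C; the NADPH drop was read at 340 nm at 32 °C in pH 6.2 phosphate, with the substrate-free rate subtracted. At least four concentrations (10^-4–10^-8 M), triplicate; IC50 from log concentration-response regression.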

Assay [2] deals with Aldehyde reductase AKR1A1 (Rattus norvegicus). The assay is described as follows: Inhibition of Wistar rat kidney aldehyde reductase at 50 uM by spectrophotometric analysis.

As to `O=C(O)CN1CN(Cc2cccc([N+](=O)[O-])c2)S(=O)(=O)c2cc(Br)cnc21`, the IC50 in assay [1] worked out at 98 nM. The same compound showed an inhibition in assay [2] of 31.5%.

In assay [1], `O=C(O)CN1CN(Cc2ccc(Br)cc2F)S(=O)(=O)c2cc(Cl)cnc21` gave an IC50 of 44 nM. The compound further registered an inhibition in assay [2] of 36.6%.

Take `O=C(O)CN1CN(Cc2cc(F)c(F)cc2F)S(=O)(=O)c2cc(Cl)cnc21`: the IC50 in assay [1] worked out at 38 nM. The same compound had an inhibition in assay [2] of 36.5%.

In assay [1], `COc1ccc(CN2CN(CC(=O)O)c3ncc(Br)cc3S2(=O)=O)cc1` displayed an IC50 of 11300 nM. In assay [2], this compound had an inhibition of 27.9%.

`COc1ccc(CN2CN(CC(=O)O)c3ncc(Cl)cc3S2(=O)=O)cc1` yielded an IC50 in assay [1] of 6540 nM. In assay [2], this compound returned an inhibition of 32.3%.

`O=C(O)CN1CN(Cc2ccc(C(F)(F)F)cc2)S(=O)(=O)c2cc(Br)cnc21` returned an IC50 in assay [1] of 965 nM. The inhibition in assay [2] was 43.3%.

In turn, `O=C(O)CN1CN(Cc2cccc([N+](=O)[O-])c2)S(=O)(=O)c2cc(Cl)cnc21` came in with an IC50 in assay [1] of 93 nM. In assay [2], this compound displayed an inhibition of 40.2%.

`Cc1cnc2c(c1)S(=O)(=O)N(Cc1ccc(C(F)(F)F)cc1)CN2CC(=O)O`: it took 1000 nM to reach half-maximal inhibition in assay [1] (IC50). Moreover, the inhibition in assay [2] is 20.5%.

Take `Cc1cnc2c(c1)S(=O)(=O)N(Cc1ccc(Br)cc1F)CN2CC(=O)O`: in assay [1], the midpoint of inhibition, the IC50, lay at 127 nM. In assay [2], this compound displayed an inhibition of 24.6%.

In turn, `Cc1cnc2c(c1)S(=O)(=O)N(Cc1cccc([N+](=O)[O-])c1)CN2CC(=O)O` gave an IC50 in assay [1] of 143 nM. In addition, the inhibition in assay [2] was found to be 23.2%.

In the case of `Cc1cnc2c(c1)S(=O)(=O)N(Cc1cc(F)c(F)cc1F)CN2CC(=O)O`, in assay [1], the IC50 is 84 nM. In addition, the inhibition in assay [2] came to 35.4%.

In turn, `O=C(O)CN1CN(Cc2cc(F)c(F)cc2F)S(=O)(=O)c2cc(Br)cnc21` came in with an IC50 in assay [1] of 66 nM. Also, the inhibition in assay [2] turned out to be 44.2%.

Take `O=C(O)CN1CN(Cc2ccc(C(F)(F)F)cc2)S(=O)(=O)c2cc(Cl)cnc21`: the IC50 in assay [1] worked out at 1010 nM. The compound further displayed an inhibition in assay [2] of 42.3%.

Consider `O=C(O)CN1CN(Cc2ccc(Br)cc2F)S(=O)(=O)c2cc(Br)cnc21`, for which the IC50 in assay [1] is 69 nM. Further, in assay [2], the inhibition stood at 44.9%.

The compound `COc1ccc(CN2CN(CC(=O)O)c3ncc(C)cc3S2(=O)=O)cc1` registered an IC50 in assay [1] of 6270 nM. For the same compound, in assay [2], the inhibition stood at 17.7%.

The IC50 is the point on the concentration scale where inhibition reaches its midpoint. Usually inhibition stands for the drop in the measured response relative to a control, in per cent. A higher inhibition goes with strong suppression.
